From ChEMBL document CHEMBL1123373, “9-(2-Deoxy-2-fluoro-beta-D-arabinofuranosyl)guanine: a metabolically stable cytotoxic analogue of 2'-deoxyguanosine” (J Med Chem, 1986) come the findings set out here.

For assay [1], the system named is L1210. The experiment in a line: Inhibition of RNA synthesis in L1210 cells by the compound was determined the reduced incorporation of [5-3H]-Urd into RNA at the concentration of 100 uM; NI denotes no inhibition. In kind it is functional, cell-based. Particulars: Mus musculus. The method in brief: (§1)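 Cultured L1210 cells exposed to drug at 25, 50 or 100 µM. Label incorporation measured: [3H]dThd into DNA, [5-3H]Urd into RNA, [4,5-3H]L-Leu into protein. Values are percent inhibition of incorporation.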

Assay [2] concerns L1210. As to the kind of experiment: Inhibition of protein synthesis in L1210 cells by the compound was determined the reduced incorporation of [4,5-3H]L-Leu into protein. In kind it is functional, Mus musculus. The method in brief:
as §1

The next assay has as its system B-cell. The experiment in a line: Compound was tested for its cytotoxicity against B- cell line (Wi-L2 B -lymphoblasts). In kind it is functional, cell-based. Particulars: Homo sapiens. The essentials:
(§2)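 Cells seeded at 1 × 10^5/mL in RPMI 1640 with 10% fetal calf serum, 2 mM L-glutamine and increasing drug concentrations. Cultured 3 days under 95% air/5% CO2. Viable cells counted microscopically after adding 0.1% erythrocin B, relative to drug-free cultures. Points are mean ± SEM, except the adenosine kinase-deficient mutant, which used duplicates.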

Assay [3] concerns L1210. As to the kind of experiment: Inhibition of DNA synthesis in L1210 cells by the compound was determined the reduced incorporation of incorporation of [3H]dThd into DNA at concentration of 50 uM. In kind it is functional. Particulars: Mus musculus. The method in brief: as §1
Another assay relates to Wild type T- cell line. The experiment in a line: Compound was tested for its cytotoxicity against wild type T- cell line. Particulars: Homo sapiens. It counts as functional, cell-based. The essentials:
as §2

Assay [4] deals with L1210. As to the kind of experiment: Compound was tested for its ability to inhibit the incorporation of [3H]dThd into DNA at concentration of 100 uM. It counts as functional. Particulars: Mus musculus. The method in brief: as §1
The subject of assay [5] is L1210. As to the kind of experiment: Effect of compound on macromolecular synthesis in L1210 cells in culture; 8.5-17uM. The note with it: Mus musculus. In kind it is functional, cell-based.
In assay [6] the test system is L1210. As to the kind of experiment: Inhibition of DNA synthesis in L1210 cells by the compound was determined the reduced incorporation of incorporation of [3H]dThd into DNA at concentration of 25 uM. In kind it is functional. The note with it: Mus musculus. The method in brief: as §1
Assay [7] in a line: Compound was tested for its cytotoxicity against MGL-8 B -lymphoblasts. In kind it is functional, Homo sapiens. The essentials: as §2
Another assay concerns T-cell. The experiment in a line: Compound was tested for its cytotoxicity against T- cell line. In kind it is functional, cell-based. The note with it: Homo sapiens. The essentials: as §2

The structures appear in SMILES notation. Calls of active or inactive are those of the source. The rule behind the calls is not given here.

By inhibition is commonly meant the change of the read-out against control, counted positive when it falls. As a reminder, the Inhibition is the relative decrease from the control value, in per cent. High values mean a strong effect, low ones a weak effect. As usually defined, the IC50 is the midpoint of a concentration-inhibition curve. As to `Nc1nc(O)c2ncn([C@@H]3O[C@H](CO)[C@@H](O)[C@@H]3F)c2n1` [F-ARAG], the inhibition result in the assay on L1210 [1] was “inactive”. Also, in the assay with L1210 [2], the Inhibition turned out to be 17%. In addition, the IC50 in the assay on B-cell is roughly 750 nM; in the assay with Wild type T- cell line it was roughly 200 nM; in the assay on L1210 [5], 8500 nM. In the assay on L1210 [3], this compound had an inhibition at 50 µM of 62%. This compound gave an inhibition at 100 µM in the assay with L1210 [4] of 76%. In the assay with L1210 [6], the inhibition at 25 µM is 12%.

For the compound `Nc1nc2c(ncn2[C@@H]2O[C@H](CO)[C@@H](O)[C@H]2O)c(=O)[nH]1` [GUANOSINE], the figures for the IC50 (in assay [7]; in the assay with T-cell) were 7000 nM and 100 nM, respectively.
